Test results as given in ChEMBL document CHEMBL3774376, “Synthesis, and anticonvulsant activity of new amides derived from 3-methyl- or 3-ethyl-3-methyl-2,5-dioxo-pyrrolidin-1-yl-acetic acids” (Bioorg Med Chem, 2016).
Calls of active or inactive are those of the source. The rule behind the calls is not given here.

Columns and labels:
[1] = system: Mus musculus; experiment: Anticonvulsant activity in ip dosed CD1 albino mouse assessed as time to peak effect by 6Hz psychomotor seizure test; format: functional
How it was run: (§1)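 6-Hz corneal stimulation at 32 mA (6 Hz, 3 s) in male CD-1 mice dosed ip. Groups of six received several doses until at least three points fell between 10 and 90% protection. […] PI = TD50/ED50 (rotarod).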

[2] = Neurotoxicity in ip dosed CD1 albino mouse assessed as acute motor impairment by rotarod test; format: toxicity, organism-based; settings: in vivo
How it was run: (§2)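 Quantitation in male CD-1 mice dosed ip at the previously estimated time of peak effect. Seizures were induced by MES or by sc pentylenetetrazole 85 mg/kg; rotarod at 10 rpm assessed motor impairment. Groups of six, at least three doses giving 10-90% effect.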

[3] = system: Mus musculus; experiment: Anticonvulsant activity in CD1 albino mouse assessed as protection against subcutaneous pentylenetetrazole-induced seizures at 100 to 300 mg/kg, ip after 0.5 hrs; format: functional; settings: CD1, 0.5 h, read-out: MED
How it was run: (§3)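 Male CD-1 mice (16-26 g), compounds ip in 0.5% methylcellulose/water at 30, 100 or 300 mg/kg, 3-4 per group. At 0.5 or 4 h, pentylenetetrazole 85 mg/kg was injected sc. Protection was absence of clonic convulsions (at least 5 s) over a 30 min observation. Minimum active dose recorded.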

[4] = system: Mus musculus; experiment: Anticonvulsant activity in CD1 albino mouse assessed as protection against subcutaneous pentylenetetrazole-induced seizures at 300 mg/kg, ip after 4 hrs; format: functional, organism-based; how it was run: as §3
[5] = system: Mus musculus; experiment: Neurotoxicity in CD1 albino mouse assessed as acute motor impairment at 300 mg/kg, ip after 4 hrs by rotarod test; format: toxicity, organism-based; settings: in vivo
How it was run: (§4)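 Male CD-1 mice given 30, 100 or 300 mg/kg ip in 0.5% methylcellulose, tested at 0.5 and 4 h. Motor impairment was scored as failure to keep balance for at least 1 min on a rod rotating at 10 rpm. Minimum dose causing impairment reported.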

[6] = system: Mus musculus; experiment: Anticonvulsant activity in CD1 albino mouse assessed as protection against maximal electroshock-induced seizures at 300 mg/kg, ip after 4 hrs; format: functional, organism-based
[7] = system: Mus musculus; experiment: Neurotoxicity in CD1 albino mouse assessed as acute motor impairment at 100 to 300 mg/kg, ip after 0.5 hrs by rotarod test; format: toxicity, organism-based; settings: in vivo; how it was run: as §4
[8] = system: Mus musculus; experiment: Anticonvulsant activity in CD1 albino mouse assessed as protection against maximal electroshock-induced seizures at 100 to 300 mg/kg, ip after 0.5 hrs; format: functional; settings: read-out: MED
[9] = system: Mus musculus; experiment: Anticonvulsant activity in CD1 albino mouse assessed as protection against subcutaneous pentylenetetrazole-induced seizures at 300 mg/kg, ip after 0.5 hrs; format: functional, organism-based; how it was run: as §3
[10] = system: Mus musculus; experiment: Neurotoxicity in CD1 albino mouse assessed as acute motor impairment at 300 mg/kg, ip measured after 0.5 hrs by rotarod test; format: toxicity, organism-based; settings: in vivo; how it was run: as §4
[11] = system: Mus musculus; experiment: Anticonvulsant activity in CD1 albino mouse assessed as protection against maximal electroshock-induced seizures at 300 mg/kg, ip after 0.5 hrs; format: functional, organism-based
[12] = system: Mus musculus; experiment: Anticonvulsant activity in ip dosed CD1 albino mouse assessed as time to peak effect; format: functional; how it was run: as §2
[13] = system: Mus musculus; experiment: Anticonvulsant activity in CD1 albino mouse assessed as protection against subcutaneous pentylenetetrazole-induced seizures at 100 to 300 mg/kg, ip after 4 hrs; format: functional; settings: CD1, 4 h, read-out: MED; how it was run: as §3
[14] = system: Mus musculus; experiment: Local anesthetic activity in CD1 albino mouse assessed prolongation of time reaction at 1 % concentration after 20 secs by tail immersion test relative to vehicle control; format: functional
How it was run: (§5)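 Compound at 1 or 2% in 0.5% methylcellulose, injected sc (0.2 ml) about 1 cm from the tail root of male CD-1 mice. After 15 min, the distal 3 cm of the tail was immersed in 50 ± 0.5 °C water and withdrawal time measured, cut off at 20 s. n=8; mean ± SEM; % prolongation relative to vehicle.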

[15] = system: Mus musculus; experiment: Local anesthetic activity in CD1 albino mouse assessed prolongation of time reaction at 2 % concentration after 20 secs by tail immersion test relative to vehicle control; format: functional; how it was run: as §5
[16] = species: Mus musculus; experiment: Protection index, ratio of TD50 for CD1 albino mouse to ED50 for protection against maximal electroshock-induced seizures in CD1 albino mouse; how it was run: as §2
[17] = species: Rattus norvegicus; experiment: Displacement of [3H]BTX from voltage-sensitive Na+ channel site 2 in rat cerebral cortex synaptoneurosomes at 100 uM after 60 mins by liquid scintillation spectroscopic analysis; format: tissue-based
How it was run: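 Cerebral cortex synaptoneurosomes from rat, tested at 100 µM for inhibition of specific [3H]BTX binding to the voltage-sensitive Na+ channel site 2. Reported as % inhibition of control specific binding; run commercially.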

[18] = system: Mus musculus; experiment: Anticonvulsant activity in CD1 albino mouse assessed as protection against maximal electroshock-induced seizures at 100 to 300 mg/kg, ip after 4 hrs; format: functional; settings: read-out: MED
[19] = system: Mus musculus; experiment: Neurotoxicity in CD1 albino mouse assessed as acute motor impairment at 100 to 300 mg/kg, ip after 4 hrs by rotarod test; format: toxicity, organism-based; settings: in vivo; how it was run: as §4
[20] = species: Mus musculus; experiment: Protection index, ratio of TD50 for CD1 albino mouse to ED50 for protection against 32 mA-current- for 3 secs induced seizure in CD1 albino mouse by 6Hz psychomotor seizure test; how it was run: as §1
[21] = system: Mus musculus; experiment: Anticonvulsant activity in ip dosed CD1 albino mouse assessed as protection against maximal electroshock-induced seizures; format: functional
[22] = system: Mus musculus; experiment: Anticonvulsant activity in ip dosed CD1 albino mouse assessed as protection against 32 mA-current- for 3 secs induced seizure by 6Hz psychomotor seizure test; format: functional; how it was run: as §1
[23] = system: Mus musculus; experiment: Anticonvulsant activity in CD1 mouse assessed as protection against 32 mA-current- for 3 secs induced seizure at 100 mg/kg, ip after 0.5 hrs by 6Hz psychomotor seizure test; format: functional
How it was run: (§6)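 Male CD-1 mice given 100 mg/kg ip in 0.5% methylcellulose, four per time point. Corneal stimulation at 32 mA, 0.2 ms monopolar rectangular pulses at 6 Hz for 3 s, from a constant-current device. A mouse was protected if it resumed normal exploratory behavior within 10 s. Reported as number protected over number tested.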

[24] = system: Mus musculus; experiment: Protection index, ratio of TD50 for CD1 albino mouse to ED50 for protection against subcutaneous pentylenetetrazole-induced seizures in CD1 albino mouse; how it was run: as §2
[25] = system: Mus musculus; experiment: Anticonvulsant activity in ip dosed CD1 albino mouse assessed as protection against subcutaneous pentylenetetrazole-induced seizures; format: functional; how it was run: as §2
[26] = system: Mus musculus; experiment: Anticonvulsant activity in CD1 mouse assessed as protection against 32 mA-current- for 3 secs induced seizure at 100 mg/kg, ip after 0.25 hrs by 6Hz psychomotor seizure test; format: functional; how it was run: as §6
[27] = system: Mus musculus; experiment: Anticonvulsant activity in CD1 mouse assessed as protection against 32 mA-current- for 3 secs induced seizure at 100 mg/kg, ip after 2 hrs by 6Hz psychomotor seizure test; format: functional, organism-based; how it was run: as §6

| Structure (SMILES) | minimal effective dose [3] [mg/kg] | Activity [4] | Activity [5] | Activity [6] | MTC [7] [mg/kg] | minimal effective dose [8] [mg/kg] | Activity [9] | Activity [10] | Activity [11] | also measured |
| --- | --- | --- | --- | --- | --- | --- | --- | --- | --- | --- |
| CC[C@@H](C(N)=O)N1CCCC1=O | – | – | – | – | – | – | – | – | – | Time [1]: 1 h; TD50 [2]: > 500 mg/kg |
| Cc1cccc(N2CCN(C(=O)CN3C(=O)CC(C)C3=O)CC2)c1 (centres undefined) | 100 | inactive | Non-toxic | inactive | 300 | 300 | – | – | – | – |
| CCC1(C)CC(=O)N(CC(=O)N2CCN(c3ccccc3C)CC2)C1=O (centres undefined) | 100 | inactive | Non-toxic | inactive | 300 | 100 | – | – | – | – |
| CCC1(C)CC(=O)N(CC(=O)N2CCN(c3ccccc3)CC2)C1=O (centres undefined) | – | inactive | Non-toxic | inactive | – | – | inactive | Non-toxic | inactive | – |
| CCCC(CCC)C(=O)O [VALPROIC ACID] | 300 | inactive | Non-toxic | inactive | – | 300 | – | Non-toxic | – | Time [1]: 0.5 h; Time [12]: 0.5 h |
| Cc1ccccc1N1CCN(C(=O)CN2C(=O)CC(C)C2=O)CC1 (centres undefined) | 100 | inactive | Non-toxic | inactive | 300 | 300 | – | – | – | – |
| CCC1(C)CC(=O)N(CC(=O)N2CCN(c3cccc(Cl)c3)CC2)C1=O (centres undefined) | – | inactive | Non-toxic | inactive | – | – | inactive | Non-toxic | inactive | – |
| CC1CC(=O)N(CC(=O)N2CCN(c3ccccc3)CC2)C1=O (centres undefined) | 300 | – | Non-toxic | inactive | 300 | 300 | – | – | – | minimal effective dose [13]: 300 mg/kg |
| CCC1(C)CC(=O)NC1=O (centres undefined) [ETHOSUXIMIDE] | 100 | – | Non-toxic | inactive | – | – | – | Non-toxic | inactive | Time [12]: 0.25 h; minimal effective dose [13]: 300 mg/kg |
| CCC1(C)CC(=O)N(CC(=O)N2CCN(c3ccc(Cl)c(Cl)c3)CC2)C1=O (centres undefined) | – | inactive | Non-toxic | inactive | – | – | inactive | Non-toxic | inactive | – |
| Cc1cccc(C)c1NC(=O)C1CCCCN1C (centres undefined) [MEPIVACAINE] | – | – | – | – | – | – | – | – | – | Activity [14]: 94.63%; Activity [15]: 116.67% |
| O=C1NC(=O)C(c2ccccc2)(c2ccccc2)N1 [PHENYTOIN] | – | inactive | – | – | 100 | 30 | inactive | – | – | Ratio TD50/ED50 [16]: 8.56; inhibition [17]: 53.9%; minimal effective dose [18]: 30 mg/kg; Activity [14]: 18%; Time [12]: 1 h; TD50 [2]: 56.9 mg/kg; MTC [19]: 100 mg/kg; Activity [15]: 84% |
| CCC1(C)CC(=O)N(CC(=O)N2CCN(c3ccccc3F)CC2)C1=O (centres undefined) | – | inactive | Non-toxic | inactive | – | – | inactive | Non-toxic | inactive | – |
| CC1CC(=O)N(CC(=O)N2CCN(c3cccc(C(F)(F)F)c3)CC2)C1=O (centres undefined) | 300 | inactive | – | – | 300 | 100 | – | – | – | minimal effective dose [18]: 100 mg/kg; MTC [19]: 300 mg/kg |
| CCC1(C)CC(=O)N(CC(=O)N2CCN(c3ccccc3Cl)CC2)C1=O (centres undefined) | – | inactive | Non-toxic | inactive | 300 | 100 | inactive | – | – | Ratio TD50/ED50 [20]: 1.8; Ratio TD50/ED50 [16]: 1.08; Time [1]: 0.5 h; ED50 [21]: 122 mg/kg; ED50 [22]: 73.3 mg/kg; Activity [23]: 100%; Time [12]: 0.5 h; TD50 [2]: 132 mg/kg |
| CC1CC(=O)N(CC(=O)N2CCN(c3cccc(Cl)c3Cl)CC2)C1=O (centres undefined) | 100 | – | Non-toxic | inactive | – | – | – | Non-toxic | inactive | Ratio TD50/ED50 [24]: 4.6; Time [12]: 1 h; ED50 [25]: 74.7 mg/kg; TD50 [2]: 343 mg/kg; minimal effective dose [13]: 100 mg/kg |
| CC1CC(=O)N(CC(=O)N2CCN(c3ccccc3F)CC2)C1=O (centres undefined) | – | inactive | Non-toxic | – | 300 | 300 | inactive | – | – | minimal effective dose [18]: 300 mg/kg |
| CC1CC(=O)N(CC(=O)N2CCN(c3ccccc3Cl)CC2)C1=O (centres undefined) | 300 | inactive | Non-toxic | inactive | 300 | 300 | – | – | – | Ratio TD50/ED50 [20]: >3.29; Time [1]: 0.25 h; Activity [26]: 100%; ED50 [22]: 152 mg/kg; Activity [27]: inactive; TD50 [2]: > 500 mg/kg |
| CCC1(C)CC(=O)N(CC(=O)N2CCN(c3ccc(Cl)cc3)CC2)C1=O (centres undefined) | 100 | inactive | Non-toxic | inactive | 300 | – | – | – | inactive | Ratio TD50/ED50 [20]: 1.53; Time [1]: 0.5 h; ED50 [22]: 128 mg/kg; TD50 [2]: 196 mg/kg |
| CCC1(C)CC(=O)N(CC(=O)N2CCN(c3cccc(C)c3)CC2)C1=O (centres undefined) | – | inactive | Non-toxic | inactive | – | – | inactive | Non-toxic | inactive | – |
| CCC1(C)CC(=O)N(CC(=O)N2CCN(c3cccc(Cl)c3Cl)CC2)C1=O (centres undefined) | – | inactive | Non-toxic | inactive | – | – | inactive | Non-toxic | inactive | – |
